Laboratory results taken from article PMC9350903 (ACS chemical neuroscience, 2021).
Several values for one entry are separate records, joined by “and”; a condition that tells them apart may be missing. Equal entries are not always repeated.

Assays:
CSF-1R [1] = target: T1, CSF-1R (Rattus norvegicus, UniProt Q00495); assay: [^3H]CPPC autoradiography in intrastriatal LPS rat brain tissues; format: binding
T1 sequence (Q00495 20-978): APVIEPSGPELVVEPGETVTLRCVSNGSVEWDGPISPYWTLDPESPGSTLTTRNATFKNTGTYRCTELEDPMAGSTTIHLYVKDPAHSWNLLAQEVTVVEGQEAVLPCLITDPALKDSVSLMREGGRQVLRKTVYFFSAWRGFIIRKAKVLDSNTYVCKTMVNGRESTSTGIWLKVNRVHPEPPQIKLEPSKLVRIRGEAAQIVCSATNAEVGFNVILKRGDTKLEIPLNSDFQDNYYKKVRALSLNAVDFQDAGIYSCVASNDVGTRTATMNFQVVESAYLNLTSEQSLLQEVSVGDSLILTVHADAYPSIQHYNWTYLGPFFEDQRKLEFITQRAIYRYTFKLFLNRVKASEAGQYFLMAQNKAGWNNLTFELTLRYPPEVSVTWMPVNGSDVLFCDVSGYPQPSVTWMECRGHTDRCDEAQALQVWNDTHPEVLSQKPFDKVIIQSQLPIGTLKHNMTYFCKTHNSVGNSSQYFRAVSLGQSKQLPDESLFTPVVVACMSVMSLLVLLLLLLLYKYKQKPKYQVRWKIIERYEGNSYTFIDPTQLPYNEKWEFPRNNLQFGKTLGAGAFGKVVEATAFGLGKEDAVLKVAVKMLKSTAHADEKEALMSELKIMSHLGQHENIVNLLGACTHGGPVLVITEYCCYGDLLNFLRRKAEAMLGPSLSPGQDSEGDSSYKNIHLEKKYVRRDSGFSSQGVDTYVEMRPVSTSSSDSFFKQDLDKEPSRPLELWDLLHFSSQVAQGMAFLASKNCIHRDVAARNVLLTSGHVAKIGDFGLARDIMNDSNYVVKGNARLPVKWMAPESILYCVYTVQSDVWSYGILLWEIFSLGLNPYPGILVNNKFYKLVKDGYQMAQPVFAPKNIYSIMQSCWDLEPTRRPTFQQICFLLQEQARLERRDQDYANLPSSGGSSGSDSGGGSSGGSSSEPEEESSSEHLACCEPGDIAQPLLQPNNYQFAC

CSF-1R [2] = target: T2, CSF-1R (Mus musculus, UniProt P09581); assay: [^3H]CPPC autoradiography in GBM mouse model brain tissue; format: binding; conditions: mouse GBM brain sections; 18 nM [^3H]CPPC; defined using unlabeled 10 μM CPPC
T2 sequence (P09581 20-977): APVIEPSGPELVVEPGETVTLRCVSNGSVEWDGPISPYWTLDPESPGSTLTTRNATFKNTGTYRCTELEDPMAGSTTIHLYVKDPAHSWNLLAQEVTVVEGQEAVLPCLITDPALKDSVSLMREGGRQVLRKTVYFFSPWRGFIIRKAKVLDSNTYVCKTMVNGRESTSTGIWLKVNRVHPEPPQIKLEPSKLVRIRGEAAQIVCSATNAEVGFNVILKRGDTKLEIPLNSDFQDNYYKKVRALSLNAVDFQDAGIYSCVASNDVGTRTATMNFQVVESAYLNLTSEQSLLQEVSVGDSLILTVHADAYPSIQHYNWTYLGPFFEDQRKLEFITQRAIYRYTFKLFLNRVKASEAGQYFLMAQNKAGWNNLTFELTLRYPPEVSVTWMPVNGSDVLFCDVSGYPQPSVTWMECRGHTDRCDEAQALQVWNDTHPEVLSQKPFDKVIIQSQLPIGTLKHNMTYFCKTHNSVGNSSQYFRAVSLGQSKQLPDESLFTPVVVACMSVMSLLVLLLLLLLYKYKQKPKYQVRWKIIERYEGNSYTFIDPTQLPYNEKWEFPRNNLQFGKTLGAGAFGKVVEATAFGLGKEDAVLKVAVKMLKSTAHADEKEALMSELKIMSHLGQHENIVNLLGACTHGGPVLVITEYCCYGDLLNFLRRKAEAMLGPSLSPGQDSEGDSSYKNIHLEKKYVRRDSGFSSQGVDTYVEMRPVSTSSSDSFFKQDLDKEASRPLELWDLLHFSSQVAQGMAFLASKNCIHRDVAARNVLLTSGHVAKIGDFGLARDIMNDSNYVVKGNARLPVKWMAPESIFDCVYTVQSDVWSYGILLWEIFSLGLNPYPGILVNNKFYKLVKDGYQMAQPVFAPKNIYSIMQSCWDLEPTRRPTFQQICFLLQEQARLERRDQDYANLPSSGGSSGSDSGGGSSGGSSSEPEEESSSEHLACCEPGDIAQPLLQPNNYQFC
Method in brief: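 Male-unspecified mice received a unilateral intrastriatal injection of 2.5e6 […] cells. Tumour-bearing mice were selected by MRI on day 10 and killed 9 days later. Brains were fresh-frozen and cut at 10 μm. Sections were incubated with tritiated test compound in 100% FBS for 2 h at room temperature. Non-specific binding used 10 μM unlabeled compound. Sections were washed in 0.5% BSA at 4 °C, then water at 4 °C, exposed to a phosphor screen for 5 days and analysed by ROI.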

CSF-1R [3] = target: T2, CSF-1R; assay: [^3H]CPPC autoradiography in i.p. LPS mouse spleen tissues; format: binding
CSF-1R [4] = assay: No-Wash Assay with [^3H]CPPC in LPS-treated spleen and LPS injected brains; format: binding; conditions: LPS-treated spleen, 7-day and 30-day post LPS injected brains
[5] = Storage stability of [^3H]CPPC; format: physicochemical; conditions: stored at −20 °C in ethanol; over the first 6 months
Method in brief: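 Tritiated test compound (80 Ci/mmol; 1 mCi/mL stock) was stored in ethanol at −20 °C. Decomposition was measured at 2, 4 and 6 months.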

403 known kinases = assay: scanMAX KINOMEscan profile; format: binding; conditions: 10 μM unlabeled CPPC; number of kinases hit of number tested
Method in brief: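 Outsourced scanMAX KINOMEscan competition-binding profile of 403 kinases. Unlabeled test compound was tested at 10 μM, and kinases with off-target binding were identified.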

[6] = target: T3, serotonin 5-HT3A receptor (Homo sapiens, UniProt P46098); assay: Eurofins DiscoverX SAFETYscan CNS safety panel
T3 sequence (P46098 24-478): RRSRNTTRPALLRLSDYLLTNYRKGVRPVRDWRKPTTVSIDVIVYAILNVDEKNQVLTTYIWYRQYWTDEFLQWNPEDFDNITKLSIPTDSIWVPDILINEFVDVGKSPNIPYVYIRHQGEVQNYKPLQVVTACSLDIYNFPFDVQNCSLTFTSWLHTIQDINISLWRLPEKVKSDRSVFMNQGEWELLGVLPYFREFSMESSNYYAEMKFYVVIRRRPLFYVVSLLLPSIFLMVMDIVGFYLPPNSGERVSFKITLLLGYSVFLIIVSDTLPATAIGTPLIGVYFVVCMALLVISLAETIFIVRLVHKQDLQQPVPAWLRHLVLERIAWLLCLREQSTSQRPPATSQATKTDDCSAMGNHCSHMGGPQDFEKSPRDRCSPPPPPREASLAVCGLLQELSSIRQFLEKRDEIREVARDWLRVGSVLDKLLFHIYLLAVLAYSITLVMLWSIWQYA

[7] = target: α4β2 nicotinic acetylcholine receptor (Homo sapiens, UniProt P17787+P43681); assay: Eurofins DiscoverX SAFETYscan CNS safety panel
Chain of α4β2 nicotinic acetylcholine receptor (P43681 29-627 limits assumed): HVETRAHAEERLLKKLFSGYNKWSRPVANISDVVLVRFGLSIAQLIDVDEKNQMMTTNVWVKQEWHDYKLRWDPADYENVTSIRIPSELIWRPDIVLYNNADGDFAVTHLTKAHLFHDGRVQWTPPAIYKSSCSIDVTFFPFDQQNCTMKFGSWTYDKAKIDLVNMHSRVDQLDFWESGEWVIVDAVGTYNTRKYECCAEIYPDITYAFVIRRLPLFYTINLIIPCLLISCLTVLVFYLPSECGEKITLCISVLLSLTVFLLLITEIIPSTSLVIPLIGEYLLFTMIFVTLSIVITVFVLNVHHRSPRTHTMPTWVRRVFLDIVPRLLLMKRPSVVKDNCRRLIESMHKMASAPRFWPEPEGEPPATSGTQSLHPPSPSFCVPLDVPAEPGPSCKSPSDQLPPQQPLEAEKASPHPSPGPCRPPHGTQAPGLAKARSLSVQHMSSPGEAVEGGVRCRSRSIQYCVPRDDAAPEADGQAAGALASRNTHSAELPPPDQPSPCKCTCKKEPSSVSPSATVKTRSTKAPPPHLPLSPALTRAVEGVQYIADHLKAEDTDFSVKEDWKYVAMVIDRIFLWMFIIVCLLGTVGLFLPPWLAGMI
Chain of α4β2 nicotinic acetylcholine receptor (P17787 26-502): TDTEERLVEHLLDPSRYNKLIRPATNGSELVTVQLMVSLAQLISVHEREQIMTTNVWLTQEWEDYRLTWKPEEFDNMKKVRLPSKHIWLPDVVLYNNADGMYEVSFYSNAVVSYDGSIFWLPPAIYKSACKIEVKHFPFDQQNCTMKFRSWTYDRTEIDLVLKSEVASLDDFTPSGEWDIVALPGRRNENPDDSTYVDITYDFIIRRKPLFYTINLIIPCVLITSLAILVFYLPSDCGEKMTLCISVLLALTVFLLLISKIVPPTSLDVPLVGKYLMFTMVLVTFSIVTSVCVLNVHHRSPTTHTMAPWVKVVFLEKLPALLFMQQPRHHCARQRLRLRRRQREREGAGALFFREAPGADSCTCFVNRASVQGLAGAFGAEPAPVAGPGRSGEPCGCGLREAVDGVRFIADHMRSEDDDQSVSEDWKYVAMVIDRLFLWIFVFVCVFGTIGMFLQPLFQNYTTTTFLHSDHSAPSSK

[8] = target: NAV 1.5 sodium-gated channel (Homo sapiens, UniProt Q14524); assay: Eurofins DiscoverX SAFETYscan CNS safety panel
Chain of NAV 1.5 sodium-gated channel (Q14524 whole entry): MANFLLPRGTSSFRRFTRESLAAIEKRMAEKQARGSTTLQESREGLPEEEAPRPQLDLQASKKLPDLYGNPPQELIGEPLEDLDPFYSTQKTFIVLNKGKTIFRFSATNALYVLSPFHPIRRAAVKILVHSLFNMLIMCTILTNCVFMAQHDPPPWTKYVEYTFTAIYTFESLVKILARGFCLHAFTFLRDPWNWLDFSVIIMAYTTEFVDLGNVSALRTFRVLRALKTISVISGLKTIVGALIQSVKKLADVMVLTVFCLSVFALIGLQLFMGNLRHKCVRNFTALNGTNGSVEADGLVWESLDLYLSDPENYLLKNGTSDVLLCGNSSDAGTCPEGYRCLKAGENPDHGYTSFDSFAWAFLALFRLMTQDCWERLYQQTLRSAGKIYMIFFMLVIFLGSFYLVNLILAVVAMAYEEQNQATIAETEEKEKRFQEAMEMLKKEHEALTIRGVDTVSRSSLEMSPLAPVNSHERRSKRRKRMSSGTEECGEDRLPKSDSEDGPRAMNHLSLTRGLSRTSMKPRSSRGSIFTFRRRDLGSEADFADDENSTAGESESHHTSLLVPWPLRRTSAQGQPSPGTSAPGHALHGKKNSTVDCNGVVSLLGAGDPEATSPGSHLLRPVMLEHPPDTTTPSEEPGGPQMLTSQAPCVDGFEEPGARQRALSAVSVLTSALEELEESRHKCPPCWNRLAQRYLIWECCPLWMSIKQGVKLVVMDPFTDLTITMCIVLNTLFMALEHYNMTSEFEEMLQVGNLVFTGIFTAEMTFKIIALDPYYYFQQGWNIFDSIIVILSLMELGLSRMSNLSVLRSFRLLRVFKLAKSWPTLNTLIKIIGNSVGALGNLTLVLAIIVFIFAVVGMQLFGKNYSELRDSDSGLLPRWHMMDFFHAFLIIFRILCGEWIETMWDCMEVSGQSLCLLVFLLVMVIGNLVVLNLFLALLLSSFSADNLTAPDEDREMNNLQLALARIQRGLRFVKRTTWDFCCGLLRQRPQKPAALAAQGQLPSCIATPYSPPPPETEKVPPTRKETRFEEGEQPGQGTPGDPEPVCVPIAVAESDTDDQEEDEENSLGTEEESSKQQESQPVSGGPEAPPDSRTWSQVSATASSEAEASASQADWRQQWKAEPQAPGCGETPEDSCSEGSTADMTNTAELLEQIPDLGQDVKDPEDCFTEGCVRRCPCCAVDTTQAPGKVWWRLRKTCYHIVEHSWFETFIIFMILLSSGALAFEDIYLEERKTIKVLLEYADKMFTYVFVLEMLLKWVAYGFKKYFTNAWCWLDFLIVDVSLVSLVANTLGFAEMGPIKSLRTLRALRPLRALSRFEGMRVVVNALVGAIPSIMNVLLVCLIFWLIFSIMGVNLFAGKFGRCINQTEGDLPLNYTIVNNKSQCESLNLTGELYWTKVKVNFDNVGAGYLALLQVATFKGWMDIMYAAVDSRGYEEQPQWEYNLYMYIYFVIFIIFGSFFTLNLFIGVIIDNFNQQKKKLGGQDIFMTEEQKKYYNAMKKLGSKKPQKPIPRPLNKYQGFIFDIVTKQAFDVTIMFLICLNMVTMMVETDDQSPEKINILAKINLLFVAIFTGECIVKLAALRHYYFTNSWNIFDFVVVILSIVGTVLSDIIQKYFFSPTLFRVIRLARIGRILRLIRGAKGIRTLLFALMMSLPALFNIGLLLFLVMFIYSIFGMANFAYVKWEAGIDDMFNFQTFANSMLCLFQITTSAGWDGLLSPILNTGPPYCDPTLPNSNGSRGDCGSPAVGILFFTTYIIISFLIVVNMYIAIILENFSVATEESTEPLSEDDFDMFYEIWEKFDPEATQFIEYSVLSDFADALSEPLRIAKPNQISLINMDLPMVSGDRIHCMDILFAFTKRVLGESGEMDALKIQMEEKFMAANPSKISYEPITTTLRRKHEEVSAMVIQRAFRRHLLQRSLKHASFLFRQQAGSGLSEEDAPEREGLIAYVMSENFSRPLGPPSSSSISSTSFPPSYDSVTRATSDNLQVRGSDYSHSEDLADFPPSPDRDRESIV

insulin receptor = insulin receptor (Homo sapiens, UniProt P06213); assay: Eurofins DiscoverX SAFETYscan CNS safety panel
[9] = target: Tyrosine protein kinase LCK (Homo sapiens, UniProt P06239); assay: Eurofins DiscoverX SAFETYscan CNS safety panel
Chain of Tyrosine protein kinase LCK (P06239 whole entry): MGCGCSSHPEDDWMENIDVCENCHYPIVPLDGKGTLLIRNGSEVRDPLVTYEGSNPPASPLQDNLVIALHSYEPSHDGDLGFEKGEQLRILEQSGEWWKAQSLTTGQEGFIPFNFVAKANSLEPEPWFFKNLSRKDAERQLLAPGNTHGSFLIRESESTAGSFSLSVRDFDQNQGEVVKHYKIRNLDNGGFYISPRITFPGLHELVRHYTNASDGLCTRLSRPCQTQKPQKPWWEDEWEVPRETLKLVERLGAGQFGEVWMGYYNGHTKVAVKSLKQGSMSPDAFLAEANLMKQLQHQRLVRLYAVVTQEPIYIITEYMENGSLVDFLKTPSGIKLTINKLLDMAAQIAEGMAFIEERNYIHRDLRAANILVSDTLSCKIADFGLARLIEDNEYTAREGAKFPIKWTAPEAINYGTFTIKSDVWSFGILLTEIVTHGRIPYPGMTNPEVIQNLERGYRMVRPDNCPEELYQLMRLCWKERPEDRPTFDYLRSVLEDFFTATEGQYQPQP

[10] = target: vascular endothelial growth factor receptor 2 (Homo sapiens, UniProt P35968); assay: Eurofins DiscoverX SAFETYscan CNS safety panel
Chain of vascular endothelial growth factor receptor 2 (P35968 20-1356): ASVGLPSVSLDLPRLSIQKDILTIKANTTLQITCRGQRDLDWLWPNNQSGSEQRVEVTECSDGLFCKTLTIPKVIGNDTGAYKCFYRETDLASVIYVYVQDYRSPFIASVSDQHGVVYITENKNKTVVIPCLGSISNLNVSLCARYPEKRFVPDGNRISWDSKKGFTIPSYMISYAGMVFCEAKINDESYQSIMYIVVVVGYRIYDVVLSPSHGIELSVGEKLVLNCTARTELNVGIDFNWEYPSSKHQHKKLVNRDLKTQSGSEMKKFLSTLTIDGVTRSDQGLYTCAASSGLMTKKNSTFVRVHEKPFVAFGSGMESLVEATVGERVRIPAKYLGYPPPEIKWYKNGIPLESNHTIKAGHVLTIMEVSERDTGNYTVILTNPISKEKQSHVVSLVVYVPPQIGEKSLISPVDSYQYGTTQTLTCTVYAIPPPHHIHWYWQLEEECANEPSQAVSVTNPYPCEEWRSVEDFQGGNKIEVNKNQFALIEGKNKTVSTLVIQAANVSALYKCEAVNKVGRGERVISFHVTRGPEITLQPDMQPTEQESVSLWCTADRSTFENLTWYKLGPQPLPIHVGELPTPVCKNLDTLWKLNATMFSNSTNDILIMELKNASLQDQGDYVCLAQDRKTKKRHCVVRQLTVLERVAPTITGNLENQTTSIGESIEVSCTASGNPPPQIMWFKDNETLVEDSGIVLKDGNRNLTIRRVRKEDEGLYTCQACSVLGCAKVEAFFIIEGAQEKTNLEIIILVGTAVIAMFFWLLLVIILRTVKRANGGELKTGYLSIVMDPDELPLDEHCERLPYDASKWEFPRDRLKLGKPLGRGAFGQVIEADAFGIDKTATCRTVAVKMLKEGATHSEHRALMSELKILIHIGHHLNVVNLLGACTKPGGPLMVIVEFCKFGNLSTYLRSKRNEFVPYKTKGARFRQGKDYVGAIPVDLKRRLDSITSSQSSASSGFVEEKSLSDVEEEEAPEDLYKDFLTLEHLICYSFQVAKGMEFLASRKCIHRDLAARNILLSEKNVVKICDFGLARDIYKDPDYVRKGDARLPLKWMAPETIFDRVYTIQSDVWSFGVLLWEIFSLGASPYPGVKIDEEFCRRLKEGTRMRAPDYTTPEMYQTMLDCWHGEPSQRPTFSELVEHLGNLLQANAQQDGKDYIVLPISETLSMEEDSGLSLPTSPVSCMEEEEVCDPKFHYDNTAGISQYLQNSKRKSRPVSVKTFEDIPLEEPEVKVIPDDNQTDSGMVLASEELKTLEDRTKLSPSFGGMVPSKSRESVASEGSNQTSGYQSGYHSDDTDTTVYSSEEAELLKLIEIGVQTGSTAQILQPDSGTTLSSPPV

CSF-1R [11] = conditions: [^11C]CPPC autoradiography in AD tissues; cited from earlier work
Kit = conditions: cited from earlier work
Axl = conditions: cited from earlier work
TrkA = conditions: cited from earlier work
Flt-3 = conditions: cited from earlier work
IRKβ = conditions: cited from earlier work
TSPO [12] = target: TSPO (Rattus norvegicus, UniProt P16257); assay: [^3H]PBR28 autoradiography in intrastriatal LPS rat brain tissues; format: binding
TSPO [13] = target: T4, TSPO (Mus musculus, UniProt P50637); assay: [^3H]PBR28 autoradiography in GBM mouse model brain tissue; format: binding
Method in brief: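 Mice received an intrastriatal injection of 2.5e6 […] cells and were killed 19 days later. Fresh-frozen brain sections were incubated with 3 nM tritiated TSPO radioligand (total binding) and read by phosphor-screen autoradiography. Adjacent sections were immunostained for IBA-1. Tumour was located by anti-luciferase staining.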

TSPO [14] = target: T4, TSPO; assay: [^3H]PBR28 autoradiography in i.p. LPS mouse spleen tissues; format: binding
Method in brief: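 C57bl/6 male mice, 10 weeks old, received LPS 1 mg/kg i.p. in saline for 3 or 4 consecutive days and were killed on day 5 or 6. Spleens were slow-frozen on dry ice and sectioned. Sections were incubated with ascending concentrations of tritiated TSPO radioligand in 100% FBS for 2 h at room temperature, then washed. […] Bmax and Kd came from non-linear regression of phosphor-screen ROI data.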

TSPO [15] = assay: No-Wash Assay with [^3H]PBR28 in LPS-treated spleen and LPS injected brains; format: binding; conditions: LPS-treated spleen, 7-day and 30-day post LPS injected brains
[16] = 7-day post-LPS injection rat brain, [^3H]CPPC 3.5 nM, mean ± sd
[17] = [^3H]CPPC saturation in i.p. LPS mouse spleen
[18] = rats sacrificed 30-days post-surgery
[19] = [^3H]PBR28 saturation in i.p. LPS mouse spleen

## [3H]C([3H])([3H])N1CCN(c2ccc(NC(=O)c3ccc(C#N)o3)c(N3CCCCC3)c2)CC1 [[^3H]CPPC, [^3H] 5-cyano-N-(4-(4-methylpiperazin-1-yl)-2-(piperidin-1-yl)phenyl)furan-2-carboxamide]
CSF-1R [1]; [16]
  [^3H]CPPC binding, contralateral hemisphere: 17.9 ± 1.1 nCi/mg
  [^3H]CPPC binding, ipsilateral hemisphere: 18.9 ± 1.7 nCi/mg
CSF-1R [1]; 30-day LPS rat brain sections, radioligand concentration up to 40 nM
  saturability of [^3H]CPPC binding: failed to saturate
CSF-1R [1]; ipsilateral hemisphere of 30-day LPS rat brain, [^3H]CPPC 3 nM
  total binding of [^3H]CPPC: 15 nCi/mg
CSF-1R [2]
  specific signal of [^3H]CPPC: ~ 60%
CSF-1R [3]; [17]
  Bmax: 1339 fmol/mg tissue
CSF-1R [3]; i.p. LPS mouse spleen, [^3H]CPPC 3 nM
  baseline radioligand binding of [^3H]CPPC: 100 nCi/mg
CSF-1R [4]
  specific binding under No-Wash Assay conditions: lack of specific binding
[5]
  rate of decomposition: less than 3%

## CN1CCN(c2ccc(NC(=O)c3ccc(C#N)o3)c(N3CCCCC3)c2)CC1 [CPPC, 5-cyano-N-(4-(4-methylpiperazin-1-yl)-2-(piperidin-1-yl)phenyl)furan-2-carboxamide]
CSF-1R [1]; 10 μM unlabeled CPPC, LPS rodent brain tissue
  displacement of [^3H]CPPC binding: up to 50%
CSF-1R [1]; 7-day post-LPS rat brain, 10 μM unlabeled CPPC, [^3H]CPPC 3.5 nM
  % inhibition of [^3H]CPPC binding (signal-to-noise): 49.9 ± 2.9%
CSF-1R [1]; ipsilateral hemisphere of 30-day LPS rat brain, 10 μM competitor, [^3H]CPPC 3 nM
  inhibition of [^3H]CPPC binding: 60%
CSF-1R [3]
  IC50: 9.4 nM
CSF-1R [3]; CPPC concentration curve vs [^3H]CPPC in i.p. LPS spleen
  hillslope (nH): 0.46
CSF-1R [3]; i.p. LPS mouse spleen (n = 6), 10 μM competitor, [^3H]CPPC 3 nM
  inhibition of [^3H]CPPC binding: 85% and > 80%
403 known kinases
  kinase targets with off-target binding: 204 of 403
[6]
  IC50: 5.86 µM
[7]
  IC50: 4.88 µM
[8]
  IC50: 6.51 µM
Insulin receptor
  IC50: 70 nM
[9]
  IC50: 22 nM
[10]
  IC50: 74 nM
CSF-1R [11]
  ratio of total baseline binding to the inhibited condition: 1.7–2.7
Kit
  concentration of off-target binding: less than 0.1 μM
Axl
  concentration of off-target binding: less than 0.1 μM
TrkA
  concentration of off-target binding: less than 0.1 μM
Flt-3
  concentration of off-target binding: less than 0.1 μM
IRKβ
  concentration of off-target binding: less than 0.1 μM

## CN1CCN(c2ccc(NC(=O)c3ccc(C#N)o3)c(N3CCCCC3)c2)CC1 [[^3H]CPPC, [^3H] 5-cyano-N-(4-(4-methylpiperazin-1-yl)-2-(piperidin-1-yl)phenyl)furan-2-carboxamide]
CSF-1R [3]; [17]
  Kd: 4.3 nM

## COc1ccccc1CN(C(C)=O)c1cnccc1Oc1ccccc1 [[^3H]PBR28]
TSPO [12]; [^3H]PBR28 saturation, ipsilateral hemisphere of 30-day LPS rat brain
  Bmax: 620.7 fmol/mg
TSPO [12]; rats sacrificed 7-days post-surgery
  [^3H]PBR28 specific binding, contralateral hemisphere: 29.0 ± 3.1 nCi/mg
TSPO [12]; rats sacrificed 7-days post-surgery, mean ± sd
  [^3H]PBR28 specific binding, ipsilateral hemisphere: 83.5 ± 48.9 nCi/mg
TSPO [12]; [18]
  [^3H]PBR28 specific binding, contralateral hemisphere: 14.0 ± 2.36 nCi/mg
  [^3H]PBR28 specific binding, ipsilateral hemisphere: 36.2 ± 4.07 nCi/mg
TSPO [13]; areas of decreased immunostaining for inflammatory cells
  [^3H]PBR28 binding density: 620 MDC/mm^2
TSPO [13]; region of the tumor and immediately proximal areas
  relative target density ([^3H]PBR28 specific signal): 250500 MDC/mm^2
TSPO [14]; [19]
  Bmax: 14771 fmol/mg tissue
  Kd: 2.4 nM
TSPO [14]; defined using unlabeled 10 μM FEPPA, i.p. LPS mouse spleen
  specific binding: 99 ± 0.03%
TSPO [15]
  specific binding under No-Wash Assay conditions: > 60%
